ChEMBL document CHEMBL3228039, “Synthesis and evaluation of the antiovulatory activity of a variety of melatonin analogues” (J Med Chem, 1979)
Each block holds one compound with its values, some of them ahead of it. Activity calls are given as the source filed them. No cut-off for these calls is given here.

Tests used:
Rattus norvegicus [1] = test: Antiovulatory activity in Sprague-Dawley rat assessed as blockage of luteinizing hormone surge by measuring reduction in ovulation at 8 mg/kg, po by microscopic analysis; assay type: functional, organism-based; design: dose 8 mg/kg
Outline: (§1)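 Female rats (270-300 g) with at least two consecutive 4-day estrus cycles, tracked by daily vaginal smears, were used on the day of proestrus. A single dose was given at 1200 h, either iv in 50% Me2SO or orally in PEG 400. Controls received vehicle only. Rats were killed on the day of estrus, and oviducts were examined microscopically for ova. Absence of ova was scored as ovulation blocked.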

Rattus norvegicus [2] = test: Antiovulatory activity in Sprague-Dawley rat assessed as blockage of luteinizing hormone surge by measuring reduction in ovulation at 4 mg/kg, po by microscopic analysis; assay type: functional, organism-based; design: dose 4 mg/kg; outline: as §1
[3] = Half life in serum (unknown origin) after first 2 hrs post iv dose; assay type: ADME, organism-based
[4] = Half life in rat plasma after 30 mins; assay type: ADME, cell-free
[5] = Half life in rat plasma after 2 hrs; assay type: ADME, cell-free
Rattus norvegicus [6] = test: Antiovulatory activity in Sprague-Dawley rat assessed as blockage of luteinizing hormone surge by measuring reduction in ovulation at 8 mg/kg, iv by microscopic analysis; assay type: functional, organism-based; design: dose 8 mg/kg; outline: as §1
Rattus norvegicus [7] = test: Antiovulatory activity in Sprague-Dawley rat assessed as blockage of luteinizing hormone surge by measuring reduction in ovulation at 4 mg/kg, iv by microscopic analysis; assay type: functional, organism-based; design: dose 4 mg/kg; outline: as §1
Xenopus laevis = species: Xenopus laevis; test: Melatonin-like activity in tadpole by blanching test; assay type: functional, organism-based
Rattus norvegicus [8] = test: Antiovulatory activity in Sprague-Dawley rat assessed as blockage of luteinizing hormone surge by measuring reduction in ovulation at 5 mg/kg, po by microscopic analysis; assay type: functional, organism-based; design: dose 5 mg/kg; outline: as §1

SMILES: COc1ccc2c(c1)c(CCNC(C)=O)cn2C
Activity (Rattus norvegicus [1]): Active

SMILES: CCC(=O)NCCc1c[nH]c2cc(Cl)c(OC)cc12
Activity (Rattus norvegicus [2]): inactive

SMILES: CCOc1ccc2[nH]cc(CCNC(C)=O)c2c1
Activity (Rattus norvegicus [1]): Active

half-life [3]: > 12 min
half-life [4]: 15 min
half-life [5]: 12 min
SMILES: COc1ccc2[nH]cc(CCNC(C)=O)c2c1 [MELATONIN]

SMILES: COc1cc2c(CCNC(C)=O)c[nH]c2cc1C
Activity (Rattus norvegicus [1]): Active

SMILES: CC(=O)NCCc1c[nH]c2ccc(OC(C)=O)cc12
Activity (Rattus norvegicus [1]): Active
Activity (Rattus norvegicus [6]): Active

SMILES: COc1cc2c(CCNC(=O)C34CC5CC(CC(C5)C3)C4)c[nH]c2cc1Cl
Activity (Rattus norvegicus [1]): Active

SMILES: CC(=O)NCCc1c[nH]c2ccc(OC3CCCC3)cc12
Activity (Rattus norvegicus [1]): Active

half-life [3]: 27 min
SMILES: COc1cc2c(CCNC(C)=O)c[nH]c2cc1Cl
Activity (Rattus norvegicus [7]): inactive
Activity (Xenopus laevis): Active
Activity (Rattus norvegicus [8]): inactive

SMILES: COc1ccc2[nH]cc(CCNC(C)=O)c2c1Cl
Activity (Rattus norvegicus [1]): Active

SMILES: CC(=O)NCCc1c[nH]c2ccc(O)cc12
Activity (Rattus norvegicus [1]): Active
Activity (Rattus norvegicus [6]): Active
